Results collected from several papers.
Protocols differ between the studies behind these lines.
Observed: cell growth or viability

SMILES | cell line | assay | conditions | measurement | value
CC(=O)OCCCOc1ccc(C(=O)C(Cl)Cl)cc1[N+](=O)[O-] | NCI-H1650 | MTT | 2.5 µM | inhibition | 39.6%
C=CC(=O)NC1CCN(c2ncc3ncnc(Nc4ccc(Oc5ccc6c(c5)ncn6C)c(C)c4)c3n2)CC1 | HCC44 |  |  | EC50 | 934 nM
C=C(COCc1ccc(OC)cc1)[C@@H]1CC[C@@H](C)C[C@H]1OCc1ccc(OC)cc1 | A2780 | MTT | 30 µM, 72 h | inhibition | 27.4%
O=C(c1ccc(Oc2ccc3c(c2)OCO3)c([N+](=O)[O-])c1)C(Cl)Cl | NCI-H1650 | MTT | 2.5 µM | inhibition | 84.4%
COc1ccc(NC(=O)c2ccc(-n3cc(CNc4nc(OC)nc(OC)n4)nn3)cc2)cc1 | Caco-2 | MTT | 72 h | IC50 | 435 nM
N#Cc1ccc(Oc2ccc(C(=O)C(Cl)Cl)cc2[N+](=O)[O-])cc1 | NCI-H1650 | MTT | 2.5 µM | inhibition | 87.6%
C[C@@H]1CC[C@@H]([C@](C)(O)CNCc2ccccc2)[C@H](OCc2ccccc2)C1 | A2780 | MTT | 30 µM, 72 h | inhibition | 94.3%
C=C(F)C(=O)N1CCN(c2nc(OC[C@@H]3CCCN3C)nc3c2CCN(c2cccc4cccc(Cl)c24)C3)C[C@@H]1CC#N | HCC44 | ATP luminescence |  | IC50 | > 10000 nM
C=CC(=O)c1cccnc1Nc1cccc(C(F)(F)F)c1 | NCI-H28 | CCK-8 | 72 h | GI50 | 5110 nM
COc1cccc(CNC[C@@](C)(O)[C@@H]2CC[C@@H](C)C[C@H]2OCc2ccccc2)c1 | A2780 | MTT | 10 µM, 72 h | inhibition | 32.9%
NC(=O)COc1ccc(C(=O)C(Cl)Cl)cc1[N+](=O)[O-] | NCI-H1650 | MTT | 2.5 µM | inhibition | 1.51%
COc1nc(NCc2cn(-c3ccc(C(=O)Nc4ccc([N+](=O)[O-])cc4)cc3)nn2)nc(OC)n1 | Caco-2 | MTT | 72 h | IC50 | 724 nM
O=C(c1ccc(Oc2ccc(OCc3ccccc3)cc2)c([N+](=O)[O-])c1)C(Cl)Cl | NCI-H1650 | MTT | 2.5 µM | inhibition | 96.9%
C=CC(=O)N1CCN(c2nc(=O)n(-c3c(C)ccnc3C(C)C)c3nc(-c4c(O)cccc4F)c(F)cc23)[C@@H](C)C1 | NCI-H2122 | ATP luminescence |  | IC50 | 90.1 nM
COc1ccc(COC[C@@](O)(CNCc2ccccc2)[C@@H]2CC[C@@H](C)C[C@H]2OCc2ccc(OC)cc2)cc1 | A2780 | MTT | 10 µM, 72 h | inhibition | 98%
COc1nc(NCc2cn(-c3ccc(C(=O)Nc4ccccc4)cc3)nn2)nc(OC)n1 | Caco-2 | MTT | 72 h | IC50 | 208 nM
C[C@@H]1CC[C@@H]([C@](O)(CNCc2ccccc2)COCc2ccccc2)[C@H](OCc2ccccc2)C1 | A2780 | MTT | 30 µM, 72 h | inhibition | 91.1%
O=C(c1ccc(Oc2cccc(-c3ccccc3)c2)c([N+](=O)[O-])c1)C(Cl)Cl | NCI-H1650 | MTT | 2.5 µM | inhibition | 97.2%
C[C@@H]1CC[C@@H]([C@](O)(CNCc2ccc(F)cc2)COCc2ccc(F)cc2)[C@H](OCc2ccc(F)cc2)C1 | A2780 | MTT | 30 µM, 72 h | inhibition | 95.3%
COc1cccc2c1C(=O)c1c(O)c3c(c(O)c1C2=O)C[C@@](O)(C(=O)CO)C[C@@H]3O[C@H]1C[C@H](N)[C@H](O)[C@H](C)O1 | Caco-2 | MTT | 25 µg/mL, 48 h, serum-free | viability | 31.6%
COc1cccc2c1C(=O)c1c(O)c3c(c(O)c1C2=O)C[C@@](O)(C(=O)CO)C[C@@H]3O[C@H]1C[C@H](N)[C@H](O)[C@H](C)O1 | NCI-H1650 | MTT | 2.5 µM | inhibition | 95.8%
COc1ccc(CNC[C@@](C)(O)[C@@H]2CC[C@@H](C)C[C@H]2OCc2ccccc2)cc1 | A2780 | MTT | 10 µM, 72 h | inhibition | 42.9%
O=C(NO)c1ccc(CNc2nc3cccc(-c4ccc5c(c4)OCO5)n3n2)cc1 | TK-10 | SRB |  | GI50 | 520 nM
C[C@@H]1CC[C@@H]([C@](O)(CNCc2ccccc2)COCc2ccc(F)cc2)[C@H](OCc2ccc(F)cc2)C1 | A2780 | MTT | 10 µM, 72 h | inhibition | 95.2%
C=CC(=O)c1cccnc1Nc1cc(C(F)(F)F)ccc1OCc1ccccc1 | NCI-H28 | CCK-8 | 72 h | GI50 | 11200 nM
O=C(c1ccc(Oc2ccc(-c3ccccc3)cc2)c([N+](=O)[O-])c1)C(Cl)Cl | NCI-H1650 | MTT | 2.5 µM | inhibition | 97.5%
COc1ccc(C(=O)Nc2ccc(-n3cc(CNc4nc(OC)nc(OC)n4)nn3)cc2)cc1 | Caco-2 | MTT | 72 h | IC50 | 722 nM
